Test results reported in ChEMBL document CHEMBL3044755, “5-Methyl-1,2,3-thiadiazoles synthesized via ugi reaction and their fungicidal and antiviral activities” (J Agric Food Chem, 2010).

Legend:
[1] = tested on: Fusarium graminearum; assay: Fungicidal activity against Fusarium graminearum at 50 ug/ml by growth inhibition method; type: functional; conditions: read-out: GI
Method in brief: (§1)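 Mycelial growth inhibition on potato dextrose agar. The panel covered Alternaria solani, Botrytis cinerea, Cercospora arachidicola, C. beticola, Colletotrichum lagenarium, Fusarium oxysporum, Gibberella zeae, Puccinia triticina, Phytophthora infestans, Physalospora piricola, Pellicularia sasakii and Rhizoctonia solani.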

[2] = tested on: Tobacco mosaic virus; assay: In vivo antiviral activity against Tobacco mosaic virus (TMV) infected tobacco leaves assessed as protective effect at 100 ug/ml treated 12 hr before viral inoculation measured at 2-3 days after viral challenge; type: functional
Method in brief: (§2)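 Six-leaf tobacco; compound solution smeared over whole leaves, dried in greenhouse, then after 12 h TMV (5.88 10-2 μg/mL) rubbed onto upper three leaves, with solvent on lower three leaves as control. Local lesions counted 2-3 days post-inoculation, three repetitions. Inhibition (%) = (CK − A)/CK × 100 from mean lesion numbers.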

[3] = tested on: Nicotiana tabacum; assay: Induction of systemic acquired resistance activity in TMV infected-Nicotiana tabacum (tobacco) leaves at 50 ug/ml; type: functional
Method in brief: (§3)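 Tobacco/TMV system used for systemic acquired resistance induction. Inhibition ratio calculated from mean lesion numbers on inoculated leaves relative to corresponding control. Tiadinil and ribavirin run as controls.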

[4] = tested on: Phytophthora infestans; assay: Fungicidal activity against Phytophthora infestans at 50 ug/ml by growth inhibition method; type: functional; conditions: read-out: GI; method in brief: as §1
[5] = tested on: Puccinia triticina; assay: Fungicidal activity against Puccinia triticina at 50 ug/ml by growth inhibition method; type: functional; conditions: read-out: GI; method in brief: as §1
[6] = tested on: Colletotrichum lagenaria; assay: Fungicidal activity against Colletotrichum lagenaria at 50 ug/ml by growth inhibition method; type: functional; conditions: read-out: GI; method in brief: as §1
[7] = tested on: Tobacco mosaic virus; assay: In vitro antiviral activity against Tobacco mosaic virus (TMV) infected tobacco leaves at 100 ug/ml; type: functional
[8] = tested on: Alternaria solani; assay: Fungicidal activity against Alternaria solani at 50 ug/ml by growth inhibition method; type: functional; conditions: read-out: GI; method in brief: as §1
[9] = tested on: Rhizoctonia solani; assay: Fungicidal activity against Rhizoctonia solani at 50 ug/ml by growth inhibition method; type: functional; conditions: read-out: GI; method in brief: as §1
[10] = tested on: Tobacco mosaic virus; assay: In vivo antiviral activity against Tobacco mosaic virus (TMV) infected tobacco leaves assessed as inactivation effect at 500 ug/ml co-treated with virus for 30 min before inoculation onto leaves measured at 2-3 days after viral challenge; type: functional
Method in brief: (§4)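 TMV (5.88 10-2 μg/mL) mixed with equal volume of compound solution for 30 min, then rubbed onto upper three leaves of six-leaf tobacco; solvent on lower three leaves as control. Lesions counted 2-3 days later, three repetitions. Inhibition (%) = (CK − A)/CK × 100 from mean lesion counts.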

[11] = tested on: Cercospora beticola; assay: Fungicidal activity against Cercospora beticola at 50 ug/ml by growth inhibition method; type: functional; conditions: read-out: GI; method in brief: as §1
[12] = tested on: Botryosphaeria berengeriana; assay: Fungicidal activity against Botryosphaeria berengeriana at 50 ug/ml by growth inhibition method; type: functional; conditions: read-out: GI; method in brief: as §1
[13] = tested on: Nicotiana tabacum; assay: Induction of systemic acquired resistance activity in TMV infected-Nicotiana tabacum (tobacco) leaves at 100 ug/ml; type: functional; method in brief: as §3
[14] = tested on: Tobacco mosaic virus; assay: In vivo antiviral activity against Tobacco mosaic virus (TMV) infected tobacco leaves assessed as inactivation effect at 100 ug/ml co-treated with virus for 30 min before inoculation onto leaves measured at 2-3 days after viral challenge; type: functional; method in brief: as §4
[15] = tested on: Tobacco mosaic virus; assay: In vivo antiviral activity against Tobacco mosaic virus (TMV) infected tobacco leaves assessed as curative effect at 500 ug/ml treated after viral inoculation measured at 2-3 days after viral challenge; type: functional
Method in brief: (§5)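 Curative test: whole six-leaf tobacco leaves rubbed with TMV (5.88 10-2 μg/mL), dried in greenhouse, then compound smeared on upper three leaves and solvent on lower three as control. Local lesions scored 2-3 days after inoculation, three repetitions. Inhibition (%) = (CK − A)/CK × 100 on mean lesion numbers.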

[16] = tested on: Tobacco mosaic virus; assay: In vitro antiviral activity against Tobacco mosaic virus (TMV) infected tobacco leaves at 500 ug/ml; type: functional
[17] = tested on: Tobacco mosaic virus; assay: In vivo antiviral activity against Tobacco mosaic virus (TMV) infected tobacco leaves assessed as protective effect at 500 ug/ml treated 12 hr before viral inoculation measured at 2-3 days after viral challenge; type: functional; method in brief: as §2
[18] = tested on: Thanatephorus cucumeris; assay: Fungicidal activity against Thanatephorus cucumeris at 50 ug/ml by growth inhibition method; type: functional; conditions: read-out: GI; method in brief: as §1
[19] = tested on: Mycosphaerella arachidis; assay: Fungicidal activity against Mycosphaerella arachidis at 50 ug/ml by growth inhibition method; type: functional; conditions: read-out: GI; method in brief: as §1
[20] = tested on: Tobacco mosaic virus; assay: In vivo antiviral activity against Tobacco mosaic virus (TMV) infected tobacco leaves assessed as curative effect at 100 ug/ml treated after viral inoculation measured at 2-3 days after viral challenge; type: functional; method in brief: as §5
[21] = tested on: Nicotiana tabacum; assay: Phytotoxicity against Nicotiana tabacum (tobacco) plant; type: organism-based; conditions: in vivo
[22] = tested on: Botrytis cinerea; assay: Fungicidal activity against Botryotinia fuckeliana at 50 ug/ml by growth inhibition method; type: functional; conditions: read-out: GI; method in brief: as §1
[23] = tested on: Fusarium oxysporum; assay: Fungicidal activity against Fusarium oxysporum at 50 ug/ml by growth inhibition method; type: functional; conditions: read-out: GI; method in brief: as §1

Structure (SMILES) | inhibition of growth at 50 µg/mL [1] [%] | Activity [2] [%] | Activity [3] [%] | inhibition of growth at 50 µg/mL [4] [%] | inhibition of growth at 50 µg/mL [5] [%] | inhibition of growth at 50 µg/mL [6] [%] | inhibition at 100 µg/mL [7] [%] | inhibition of growth at 50 µg/mL [9] [%] | Activity [10] [%] | inhibition of growth at 50 µg/mL [11] [%] | inhibition of growth at 50 µg/mL [12] [%] | Activity [13] [%] | Activity [14] [%] | Activity [15] [%] | inhibition at 500 µg/mL [16] [%] | Activity [17] [%] | inhibition of growth at 50 µg/mL [18] [%] | inhibition of growth at 50 µg/mL [19] [%] | Activity [20] [%] | Activity [21] | other results
Cc1ccc(N(C(=O)c2nnsc2C)C(C(=O)NC2CCCCC2)c2cccc(O)c2)cc1F (stereo not drawn) | 14 | 43 | 32 | 6 | 0 | 0 | 25 | 30 | 67 | 25 | 0 | 76 | 44 | 57 | 48 | 44 | 0 | 0 | 23 | Non-toxic | inhibition of growth at 50 µg/mL [8]: 0%
Cc1cccc(C(C(=O)NC2CCCCC2)N(C(=O)c2nnsc2C)c2ccc(C)c(F)c2)c1 (stereo not drawn) | 36 | 10 | 40 | 1 | 0 | 0 | 44 | 37 | 69 | 25 | 0 | 54 | 38 | 38 | 29 | 8 | 0 | 0 | 29 | Non-toxic | inhibition of growth at 50 µg/mL [8]: 6%
Cc1ccc(N(C(=O)c2nnsc2C)C(C(=O)NC(C)C)c2ccc(O)cc2)cc1F (stereo not drawn) | 0 | 71 | 36 | 0 | 0 | 0 | 26 | 0 | 72 | 0 | 0 | 7 | 51 | 55 | 35 | 76 | 4 | 0 | 28 | Non-toxic | inhibition of growth at 50 µg/mL [8]: 0%
Cc1ccc(N(C(=O)c2nnsc2C)C(C(=O)NC2CCCCC2)c2ccc(F)cc2)cc1F (stereo not drawn) | 0 | 6 | 41 | 25 | 0 | 14 | 24 | 2 | 79 | 0 | 0 | 41 | 69 | 52 | 44 | 17 | 87 | 9 | 20 | Non-toxic | inhibition of growth at 50 µg/mL [8]: 0%
Cc1ccc(N(C(=O)c2nnsc2C)C(C(=O)NC2CCCCC2)c2cccc(Cl)c2)cc1F (stereo not drawn) | 27 | 29 | 30 | 44 | 14 | 0 | 14 | 39 | 79 | 25 | 8 | 22 | 69 | 40 | 18 | 67 | 0 | 27 | 0 | Non-toxic | inhibition of growth at 50 µg/mL [8]: 25%
Cc1ccc(NC(=O)c2snnc2C)cc1Cl [TIADINIL] | 36 | 57 | 50 | 46 |  |  | 25 | 1 | 59 | 40 | 74 | 52 | 42 | 58 | 48 | 75 | 46 | 18 | 46 | Non-toxic | inhibition of growth at 50 µg/mL [22]: 67%; inhibition of growth at 50 µg/mL [23]: 48%
Cc1ccc(N(C(=O)c2nnsc2C)C(C(=O)NC(C)C)c2ccc([N+](=O)[O-])cc2)cc1F (stereo not drawn) | 0 | 26 | 66 | 13 | 0 | 0 | 9 | 17 | 62 | 25 | 0 | 7 | 65 | 17 | 25 | 27 | 22 | 27 | 0 | Non-toxic | inhibition of growth at 50 µg/mL [8]: 0%
Cc1ccc(N(C(=O)c2nnsc2C)C(C(=O)NC(C)C)c2ccccc2F)cc1F (stereo not drawn) | 27 | 27 | 59 | 44 | 0 | 14 | 16 | 15 | 74 | 13 | 0 | 7 | 73 | 60 | 46 | 60 | 0 | 0 | 47 | Non-toxic | inhibition of growth at 50 µg/mL [8]: 38%
Cc1ccc(N(C(=O)c2nnsc2C)C(C(=O)NC(C)C)c2ccccc2C(F)(F)F)cc1F (stereo not drawn) | 27 | 5 | 30 | 44 | 0 | 36 | 57 | 17 | 65 | 13 | 0 | 60 | 67 | 44 | 71 | 44 | 15 | 9 | 32 | Non-toxic | inhibition of growth at 50 µg/mL [8]: 13%
